In ChEMBL document CHEMBL1151165, “Characterization of the preferred stereochemistry for the neuropharmacologic actions of antillatoxin” (J Nat Prod, 2004):
pEC50: −log10 of the molar value.

How the values were obtained:
[1] = Cytotoxicity against mouse Neuro2a cells; format: cell-based, N2a; details: read-out: LD50 (the source's name)
[2] = Increase in cytoplasmic calcium influx in Sprague-Dawley rat CGN cells by FLIPR; format: cell-based
Summary of the method: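 Cytoplasmic Ca2+ in cerebellar granule cells was followed by fluo-3 fluorescence, with basal fluorescence (about 4000 units) subtracted. The response is the integrated fluorescence area under the curve, plotted against compound concentration.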

[3] = Cytotoxicity in Sprague-Dawley rat CGN cells assessed as LDH release after 2 hrs; format: cell-based; details: for pEC50: read-out: EC50
Summary of the method: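 Rat cerebellar granule cells, 11-13 days in culture, exposed 2 h to the compound across a concentration range. LDH efflux into the culture medium was measured, and pEC50 was taken from concentration-response curves. Two separate experiments, each in triplicate, mean ± SEM.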

[4] = test system: Carassius auratus; assay: Ichthyotoxicity against Carassius auratus; format: organism-based; details: in vivo
[5] = Cytotoxicity in Sprague-Dawley rat CGN cells assessed as LDH release after 2 hrs in presence of 1 uM tetrodotoxin; format: cell-based
[6] = Increase in extracellular acidification rate in Sprague-Dawley rat CGN cells by cytosensor microphysiometer; format: cell-based
Summary of the method: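 Cerebellar granule neurons were cultured on porous polycarbonate membranes, and extracellular acidification rate was monitored by microphysiometry over a range of concentrations. Peak acidification rate is expressed as percent of basal proton efflux. Two separate experiments, each in duplicate, mean ± SEM.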

[7] = Cytotoxicity in Sprague-Dawley rat CGN cells assessed as LDH release at 100 nM after 2 hrs in presence of 1 uM tetrodotoxin; format: cell-based; details: 0.1 µM
[8] = Increase in extracellular acidification rate in Sprague-Dawley rat CGN cells at 100 nM by cytosensor microphysiometer; format: cell-based; details: 0.1 µM

SMILES	CC50 [1]	Activity [2]	pEC50 [3]	EC50 ([3]; read-out: pEC50 (converted))	Activity [4]	Activity [5]	Activity [6]	Activity [7]	Activity [8]
C=C1CC(=O)N[C@@H](C)C(=O)N(C)[C@@H](C(C)C)C(=O)NCC(=O)O[C@@H](/C(C)=C/C(C)=C/C(C)(C)C)[C@H]1C	5 µM	Dose-dependent effect and tde							
C=C1CC(=O)N[C@@H](C)C(=O)N(C)[C@@H](C(C)C)C(=O)NCC(=O)O[C@@H](/C(C)=C/C(C)=C/C(C)(C)C)[C@@H]1C [ANTILLATOXIN]	0.18 µM	Dose-dependent effect and tde	7.38	0.0457 µM	0.1 µM	Non-toxic	41 nM	Non-toxic	300%
C=C1CC(=O)N[C@@H](C)C(=O)N(C)[C@@H](C(C)C)C(=O)NCC(=O)O[C@H](/C(C)=C/C(C)=C/C(C)(C)C)[C@@H]1C	10 µM	Dose-dependent effect and tde	5.09		Non-toxic		5000 nM		
C=C1CC(=O)N[C@@H](C)C(=O)N(C)[C@@H](C(C)C)C(=O)NCC(=O)O[C@H](/C(C)=C/C(C)=C/C(C)(C)C)[C@H]1C	10 µM	Dose-dependent effect and tde							
